Compound activity: PubChem, several laboratories
RanGTP-Impb inh: inhibitors of RanGTP-importin-beta interaction, primary screen, biochemical, FRET, CFP-Ran, YFP-importin-beta, homogeneous. Ran GTPase (GTP-bound) - importin-beta complex. cell-free CFP-Ran/YFP-importin-beta FRET ratio. inhibition, % (concentration not given with the values). hit rate 1.1% among 300,000. AID 2216, 2009;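 active = more than half of the replicate wells show a fall in the fluorescence ratio signal beyond about 16%, limit read from the data, passing the limit was not always enough; inconclusive = exactly half of the replicate wells pass the set limit; inactive = fewer than half of replicates pass the limit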;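 also: 0% = DMSO wells and 100% = Ran loaded with GDP instead of GTP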
Runt-SMMHC FRET: inhibitors of RUNX1 Runt–CBFb-SMMHC binding, primary screen, biochemical, FRET, Cerulean-Runt, Venus-CBFb-SMMHC, uHTS. Cerulean-Runt/Venus-CBFb-SMMHC FRET ratio 530/480, 1 h. AID 1434, 2008. hit rate 0.74% among 220,000. inhibition, % at 20 µM. Runt-related transcription factor 1 (Homo sapiens) + Core-binding factor subunit beta …;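 active = mean inhibition across duplicate retests at 20 µM reaching about 50%, limit read from the data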;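 also: 0% = DMSO wells and 100% = wells with excess untagged CBFb-SMMHC; inhibitors lower the FRET ratio by blocking Runt binding to CBFb-SMMHC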
Runt-CBFb FRET: inhibitors of RUNX1 Runt–CBFb binding, primary screen, biochemical, FRET, Cerulean-Runt, Venus-CBFb, uHTS. Cerulean-Runt/Venus-CBFb FRET ratio 530/480, 1 h. AID 1496, 2009. inhibition, % at 20 µM. Runt-related transcription factor 1 (Homo sapiens) + Core-binding factor subunit beta …. hit rate 0.46% among 220,000;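 active = inhibition over about 50% at 20 µM in the single-dose screen, limit read from the data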;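 also: 0% = DMSO wells and 100% = excess unlabeled CBFb competitor control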
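Schedule: protein complex preformed 1 h, compound exposure 1 h, room temperature, dark; test system: Cerulean-labeled Runt domain protein; amount: 100 nM per protein; buffer or medium: Tris 50 mM pH 7.5, KCl, K2SO4, 0.01% BSA; read-out: loss of energy transfer signal; detection: FRET fluorescence; controls: 5 µM unlabeled CBFb as full-inhibition high control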
Hck-Nef inh: inhibitors of Nef-activated human Hck kinase, primary screen, biochemical, Z-Lyte FRET, 384-well, Hck-YEEI. Tyrosine-protein kinase HCK (Homo sapiens), P08631. Recombinant Hck-YEEI plus Nef, Z-Lyte FRET kinase assay. inhibition, % at 20 µM. hit rate 0.68% among 220,000. AID 463187, 2010;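 active = Hck-Nef kinase inhibition above about 50%, limit read from the data; inactive = inhibition below that limit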;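 also: 0% = DMSO with Hck plus Nef and 100% = Hck alone without Nef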
Target sequence (P08631 whole entry, looked up): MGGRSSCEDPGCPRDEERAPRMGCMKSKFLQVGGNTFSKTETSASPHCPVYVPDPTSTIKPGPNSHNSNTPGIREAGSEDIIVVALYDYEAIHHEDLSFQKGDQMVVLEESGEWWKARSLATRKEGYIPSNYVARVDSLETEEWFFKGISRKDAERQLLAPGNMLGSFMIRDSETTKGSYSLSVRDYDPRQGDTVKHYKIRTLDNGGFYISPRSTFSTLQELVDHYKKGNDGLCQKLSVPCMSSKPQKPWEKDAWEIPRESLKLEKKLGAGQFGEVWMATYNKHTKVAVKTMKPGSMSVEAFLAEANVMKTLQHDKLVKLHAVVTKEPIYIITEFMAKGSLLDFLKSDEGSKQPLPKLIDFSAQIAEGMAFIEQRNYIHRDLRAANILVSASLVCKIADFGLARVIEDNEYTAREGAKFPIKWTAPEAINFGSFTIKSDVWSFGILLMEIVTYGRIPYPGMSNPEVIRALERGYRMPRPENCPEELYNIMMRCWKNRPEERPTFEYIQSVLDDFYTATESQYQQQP
Numbers without * were called inactive; ? = inconclusive; / = no result given. Sampled rows, rich in hits. Any-hit rate of the full collection: about 1.9%.

SMILES	RanGTP-Impb inh	Runt-SMMHC FRET	Runt-CBFb FRET	Hck-Nef inh
CCOc1ccc(C2CC(c3cccc(Cl)c3)n3nc(N)nc3N2)cc1 (stereo unspecified)	25.9*	3.6	-2.0	-0.2
Nc1c(C(=O)NC2CCCC2)c2nc3ccccc3nc2n1N	39.0*	46.4	13.9	4.1
O=C1CN(C(=O)c2cc([N+](=O)[O-])ccc2Cl)C(c2ccc(F)cc2)c2cc(F)ccc2N1 (stereo unspecified)	2.8	-0.8	-1.9	-2.3
Cc1sc2nc(-c3ccc(Br)cc3)oc(=O)c2c1C	-0.7	/	/	/
CC(C)(CNC(=O)c1ccc(-c2ccccc2Cl)o1)N1CCOCC1	5.0	/	/	/
CN1/C(=C\C(=O)c2cccc(S(=O)(=O)N3CCCCC3)c2)C(C)(C)c2ccccc21	21.4*	61.8	-8.4	5.5
COC(=O)/C(C#N)=C/c1c(N2CCN(c3ccccc3)CC2)nc2ccccn2c1=O	-7.5	/	/	/
COc1ccc(CNC(=O)c2ccc(=O)oc2)cc1OC	4.5	1.9	-0.7	56.8*
Cc1c(O)ccc2c(CC(=O)N[C@@H](Cc3ccccc3)C(=O)O)cc(=O)oc12	68.0*	/	/	/
Nc1cc(N)nc(SCc2cc(=O)oc3cc4c(cc23)CCC4)n1	31.1*	-2.4	0.4	15.0
CN(c1ccc(Br)cc1)S(=O)(=O)c1ccc2[nH]cc(C(=O)NCCN3CCOCC3)c(=O)c2c1	-0.1	/	/	/
CCCCn1nc(NC(=O)CC)c2cc3cc(OC)ccc3nc21	65.5*	/	/	/
CC1=C(C#N)C(=O)N(C2CCS(=O)(=O)C2)C(=O)/C1=C\c1ccco1 (stereo unspecified)	-3.0	-143.7	11.9	99.8*
CCOc1cccc(C(=O)NNC(=O)C2C3C=CC(C3)C2C(=O)O)c1 (stereo unspecified)	2.5	/	/	/
Cc1cccc(N2CSC3=C(C#N)C(c4ccc(C)o4)CC(=O)N3C2)c1 (stereo unspecified)	-5.5	19.4	23.4	80.1*
CCCn1c(=N)c(S(=O)(=O)c2ccccc2)cc2c(=O)n3cccc(C)c3nc21	144.6*	/	/	/
CCCCNC(=O)Oc1c(Br)cc2sc(=O)oc2c1Br	/	8.4	23.4	56.0*
CCC(C)(C(=O)NC1CCCCC1)N(C(=O)Cc1cccs1)c1ccccc1 (stereo unspecified)	8.1	-0.5	-1.9	3.4
O=c1oc(-c2cccc(S(=O)(=O)N3CCOCC3)c2)nc2ccccc12	-0.6	-3.4	-1.8	-3.1
O=[N+]([O-])c1ccc2c(c1)N([O-])C1(CCCCC1)[N+]2=O	/	72.6*	25.8	-17.9
O=C(NC(=S)Nc1nc2ccc(F)cc2s1)c1ccco1	2.9	-0.4	6.2	23.1
O=C(Nc1cnn(Cc2ccc(Cl)cc2)c1)c1cnccn1	-1.2	3.0	-0.2	3.4
COCCCNC(=O)c1c(N)n(/N=C/c2cccs2)c2nc3ccccc3nc12	11.2	58.5*	87.7*	13.2
COc1cccc2[nH]c3ccccc3c(=O)c12	126.6*	/	/	/
CCOC(=O)CSc1nnc(-c2nnc(SCC(=O)OCC)n2CC)n1CC	-2.2	-2.8	6.9	0.9
SMILES	RanGTP-Impb inh	Runt-SMMHC FRET	Runt-CBFb FRET	Hck-Nef inh
C=CCSc1nc(N)c2c3c(sc2n1)CN(C)CC3	18.5*	/	/	/
NC(=O)c1ccc(NC(=O)COC(=O)C2CC(=O)N(Cc3ccccc3)C2)cc1 (stereo unspecified)	1.0	0.6	0.8	20.7
CCN1C(=O)/C(=C/C=C2/CCCN2C)OC1=S	0.9	125.1*	2.6	12.2
Cc1cc(/C=c2\sc3nc4ccccc4n3c2=O)c(C)n1-c1ccc(C(=O)O)cc1	?	38.1	18.4	-2.0
COc1ccc(CCn2c(O)cc3nn(-c4nc5ccccc5s4)c(=O)c-3c2C)cc1	4.5	-16.2	-3.0	68.1*
Cc1cc(Br)c2c(c1)C(O)(N1CCCCC1C)C(=O)N2 (stereo unspecified)	-1.2	0.1	-2.5	2.4
O=C(CN1CCN(Cc2ccc3c(c2)OCO3)CC1)N1CCc2[nH]c3ccccc3c2C1	32.0*	-10.5	-6.2	2.6
O=C(O)c1cc(-c2ccc(/C=N/Nc3ccc(Cl)cc3)o2)ccc1Cl	3.2	81.5*	16.4	11.8
CCOc1ccc(C2OC34CCCCC3C(C#N)(C#N)C2(C#N)C(=N)O4)cc1OC (stereo unspecified)	45.4*	24.9	24.8	3.6
Cc1c(CCC(=O)O)c(=O)n2c([nH]c3ccccc32)c1C#N	?	2.9	7.1	3.8
COc1cccc(OC)c1C(=O)Nc1sc2c(c1C(N)=O)CCN(Cc1ccccc1)C2	133.7*	/	/	/
O=C(O)c1ccccc1SCc1csc(-c2ccccc2)n1	26.7*	/	/	/
CC(C)N1CCc2c(sc(NC(=O)c3ccc(C(=O)c4ccccc4)cc3)c2C(N)=O)C1	63.5*	/	/	/
Cc1sc2nc3ccc(NCc4ccco4)nn3c(=O)c2c1C	7.4	60.4*	6.2	3.2
COc1cccc(-n2c(N)c(C(=O)Nc3c(C)n(C)n(-c4ccccc4)c3=O)c3nc4ccccc4nc32)c1	-3.9	-106.3	9.5	43.7
O=C(Oc1ccc2ccc(=O)oc2c1)c1ccccc1	9.9	/	/	/
COCCCNC(=O)c1c(N)n(/N=C/c2cccnc2)c2nc3ccccc3nc12	7.6	23.8	9.0	-4.7
COc1cccc(OC)c1NC(=O)CN1CCC(NC(=O)c2cccc(F)c2)CC1	2.7	4.1	-1.7	-8.5
COCCn1c(N)c(S(=O)(=O)c2cccs2)c2nc3ccccc3nc21	-14.7	20.4	10.5	30.4
CC1CCCC(C)N1c1nnc(NC(=O)c2cc(-c3ccc(Br)cc3)on2)s1 (stereo unspecified)	0.8	-4.4	0.7	-0.6
O=C(O)c1ccc[nH]c1=S	-0.7	-7.9	0.4	-1.3
Nc1cccc2c1C(=O)N(CC(=O)NC13CC4CC(CC(C4)C1)C3)C2=O	5.5	92.8*	20.3	14.1
Cc1ccc(C2C(C(=O)c3cccs3)=C(O)C(=O)N2CCN2CCOCC2)o1 (stereo unspecified)	-0.2	-4.5	1.0	-0.2
CN1CCc2c(sc(/N=C/c3c[nH]c4ccccc34)c2C#N)C1	4.1	3.4	49.7	27.0
CN1C(=O)CC(N2CCC(c3nc4ccccc4[nH]3)CC2)C1=O (stereo unspecified)	?	0.0	1.7	0.1
Cc1cc(/C=C2\SC(=S)N(C)C2=O)c(C)n1-c1ccc(O)cc1	37.5*	-52.0	-15.5	2.9
CC(C)C[C@H](NC(=O)C1CCN(S(=O)(=O)c2ccccc2)CC1)C(=O)NCc1ccncc1	1.3	/	/	/
O=C(O)c1ccc(Oc2ccc(S(=O)(=O)c3ccc(C(=O)O)c(C(=O)O)c3)cc2)cc1	-1.0	/	/	/
